# High-throughput results deposited in PubChem BioAssay by several laboratories.
# IDE cell activ = IDE (human) activation, cell-based. HEK cells, FAbeta-B cleavage, fluorescence polarization; 0% vehicle, 100% cell-free pure enzyme wells. AID 493087. activation, % at 5.96 µM. P14735. 0.073% of 340,000 active;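 active = activation above the mean of all tested compounds plus 3 SD, set per screening campaign, cut at about 17% in these data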
# Target sequence (P14735 whole entry, looked up): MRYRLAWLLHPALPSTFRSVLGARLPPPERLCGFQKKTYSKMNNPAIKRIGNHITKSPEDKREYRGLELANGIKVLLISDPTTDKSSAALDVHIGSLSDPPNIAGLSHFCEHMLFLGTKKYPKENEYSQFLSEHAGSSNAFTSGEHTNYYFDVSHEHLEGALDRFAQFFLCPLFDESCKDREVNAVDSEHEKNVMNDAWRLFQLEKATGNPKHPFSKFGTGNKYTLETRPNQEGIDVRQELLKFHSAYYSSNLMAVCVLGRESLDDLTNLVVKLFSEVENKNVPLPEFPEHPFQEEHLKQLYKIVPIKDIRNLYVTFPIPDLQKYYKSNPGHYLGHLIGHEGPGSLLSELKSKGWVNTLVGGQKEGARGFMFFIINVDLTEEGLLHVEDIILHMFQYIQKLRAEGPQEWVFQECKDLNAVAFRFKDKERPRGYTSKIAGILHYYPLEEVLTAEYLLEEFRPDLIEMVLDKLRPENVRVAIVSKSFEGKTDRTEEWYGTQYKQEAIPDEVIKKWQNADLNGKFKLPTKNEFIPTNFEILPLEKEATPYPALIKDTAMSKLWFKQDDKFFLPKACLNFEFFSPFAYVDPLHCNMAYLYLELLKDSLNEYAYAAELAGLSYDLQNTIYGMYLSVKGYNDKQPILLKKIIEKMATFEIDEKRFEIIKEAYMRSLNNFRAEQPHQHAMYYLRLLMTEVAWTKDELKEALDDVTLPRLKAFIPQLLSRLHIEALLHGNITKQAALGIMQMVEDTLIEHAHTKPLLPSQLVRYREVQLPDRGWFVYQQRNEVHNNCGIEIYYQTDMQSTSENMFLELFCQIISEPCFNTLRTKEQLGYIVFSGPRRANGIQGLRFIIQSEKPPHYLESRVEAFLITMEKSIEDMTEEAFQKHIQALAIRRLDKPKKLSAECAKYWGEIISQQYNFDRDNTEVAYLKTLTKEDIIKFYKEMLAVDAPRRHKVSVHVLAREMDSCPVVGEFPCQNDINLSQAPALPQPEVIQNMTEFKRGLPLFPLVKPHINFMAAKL
# Rpn11 block = Rpn11 (human) deubiquitinase inhibition; 0.59% of 360,000 active; O00487; human 26S proteasome, Ub4-pepOG fluorescence polarization; 20S core pre-blocked with epoxomicin; inhibition, % at 20 µM;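 active = inhibition at 20 µM, scaled to each plate's controls, above about 33%, limit read from the data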
# IDE cell inh = cellular human IDE inhibition | HEK cells, FAbetaB cleavage, fluorescence polarization | inhibition, % at 5.59 µM | 0.41% of 320,000 active;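 active = percent inhibition above the average of all tested compounds plus 3 SD, set per screening campaign, cut at about 16% in these data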;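 also: IDE supplied by intact live HEK cells; FP after avidin binding of uncleaved biotin substrate so inhibition keeps polarization high; 0% = DMSO wells and 100% = 60 µM reference IDE inhibitor Ii1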
# HNF4A DNA FP = change in binding of human HNF4 alpha to DNA. P41235. HNF4a-FITC DNA binding, fluorescence polarization, 1 h. activity change, % at 10 µM. 0.3% of 360,000 active; in the data active = activity change above about 30%, passing the limit was not always enough
# TPT1 inh = inhibitors of Candida albicans tRNA 2'-phosphotransferase TPT1 | recombinant caTPT1, FP RNA substrate dephosphorylation | inhibition, % at 5 µM | 0.81% of 300,000 active | AID 1962;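 active = inhibition above the mean of all tested compounds plus 3 SD, set per screening campaign, cut at about 24% in these data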;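 also: plate controls were DMSO alone for no effect and ferristatin control at 100 nM for full effect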
# CSN inh = inhibitors of human CSN-mediated cullin deneddylation; Q92905; Purified CSN, SCF-Nedd8-OG deneddylation, fluorescence polarization; inhibition, % at 12.5 µM; 0.38% of 360,000 active; AID 651999;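 active = pattern-corrected inhibition above about 35%, with an unprinted fluorescence ratio check between 0.5 and 1.5, limit read from the data, passing the limit was not always enough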;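 also: 0% = enzyme with substrate and 100% = substrate without enzyme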
#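 test system = HEK293T-derived human Csn5 enzyme | amount = 0.24 nM Csn5 enzyme, final concentration | medium = Tris/NaCl/DTT buffer, pH 7.5 | schedule = 90 min reaction at room temperature | signal = FP | evaluation = inhibition of Csn5 cleavage, % | compound dosing = single dose of 12.5 µM compound with 0.25% DMSO | probe or stimulus = 10 nM SCFSkp2-Nedd8OG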
# Rpn11 confirm = confirmation of human proteasome Rpn11 inhibitors | 29% of 1,900 active | shares compounds with Rpn11 block | purified human 26S proteasome, Ub4-pepOG fluorescence polarization; proteasome pretreated with epoxomicin | inhibition, % at 20 µM
# MMP-2 counter = counter-screen for RPN11 inhibitors: inhibition of human MMP-2; 4% of 1,900 active; shares compounds with Rpn11 block; recombinant MMP-2, FRET peptide cleavage fluorescence; inhibition, % at 20 µM;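 also: human MMP-2 activated beforehand with APMA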
# Thrombin FP = blocks bovine thrombin, flagging nonselective RPN11 hits; inhibition, % at 20 µM; shares compounds with Rpn11 block; bovine thrombin cleavage of Ub4-pepOG, fluorescence polarization; 13% of 1,900 active; AID 602333;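 active = mean inhibition at least 40% at 20 µM, or signal 3 deviations below plate average, so some actives read negative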;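 also: plate controls were thrombin with DMSO for no effect and buffer wells lacking thrombin for full effect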
# * marks the source's active call; other numbers are inactive results; . = no result given; + = active, no number. This is a sample that favours compounds with a hit; in the whole collection about 1.7% have one here. Rule as the data show it, unless noted: active = inhibition above about 40%; inactive = the rest.
SMILES,IDE cell activ,Rpn11 block,IDE cell inh,HNF4A DNA FP,TPT1 inh,CSN inh,Rpn11 confirm,MMP-2 counter,Thrombin FP
Cc1cn(-c2cc(C(=O)Nc3ccc(C)c(NC(=O)C(=O)c4c[nH]c5ccccc45)c3)cc(C(F)(F)F)c2)cn1,6.6,-4.9,3.3,5.4,-4.4,2.9,.,.,.
COc1cccc(/C=N/NC(=O)CSc2cccc3cccnc23)c1,4.8,38.2*,0.2,-2.7,2.9,112.2,-15.6,1.8,-16.6
COCCNC(=O)CN(CC1CCCO1)C(=O)CCC(=O)Nc1ccccn1 (stereo not given),4.3,50.5*,0.7,-1.5,-4.8,-4.9,-13.1,-30.2,-20.8
COCc1cc([C@@H]2C[C@H]3CN(c4ccccc4)C(=O)[C@]34CCCN24)ccc1OC,6.1,18.9,2.5,5.5,1.3,4.1,.,.,.
Cc1nc(N)sc1-c1csc(Nc2ccc(S(N)(=O)=O)cc2)n1,-9.5,41.4*,.,10.4,.,9.5,23.7,21.5,-3.5
C[C@]12c3[nH]c4cc(-c5ccco5)ccc4c3CCN1C(=O)[C@@H](CC(=O)NCC13CC4CC(CC(C4)C1)C3)C[C@@H]2C(=O)N1CCCCC1,4.4,39.0*,.,6.5,.,22.8,-6.1,5.2,-9.9
O=C(NCCSCc1ccccc1)c1ccc(C2SCC(=O)N2Cc2ccccc2)cc1 (stereo not given),0.3,56.6*,2.9,6.8,2.0,4.9,42.7*,26.7,16.2
COCCN1C(=O)C(=O)/C(=C(/O)c2ccc(C)cc2)C1c1ccccn1 (stereo not given),-1.9,6.9,-1.7,4.4,-0.5,2.0,.,.,.
Cc1ccc(S(=O)(=O)CCC(O)c2ccc(Cl)cc2)cc1 (stereo not given),5.4,-6.7,4.7,3.3,-1.1,1.7,.,.,.
c1ccc(C2CCC(N3CCN(c4ccccc4)CC3)CC2)cc1 (stereo not given),5.3,-8.5,9.4,2.3,-3.6,0.5,.,.,.
CCc1ccc2[nH]c(=O)c(CN(Cc3ccccc3OC)Cc3nnnn3Cc3ccco3)cc2c1,7.7,45.4*,3.3,7.9,18.0,6.4,-7.5,-20.3,-1.8
COc1ccccc1NS(=O)(=O)c1cc(N=N/C(C(=O)Nc2ccc(Cl)cc2)=C(/C)O)ccc1C,4.5,42.3*,-3.6,17.3,.,8.3,-8.9,-9.8,-12.9
COc1cc2c(cc1OC)CN(CC(=O)Nc1ccc(C)c(S(=O)(=O)N3CCOCC3)c1)CC2,-1.8,-6.1,8.5,-4.0,-1.5,-2.9,.,.,.
CCOC(=O)CSc1cccc2cccnc12,0.9,62.7*,5.6,-2.5,-2.0,6.7,12.3,-32.5,-10.3
CC(C)(C)c1ccc(OCCC(=O)Nc2ccc(N3CCOCC3)cc2N2CCOCC2)cc1,2.1,3.1,0.5,3.3,-0.5,4.3,.,.,.
C=CCn1sc(=N)c(C#N)c1N,0.1,59.6*,0.4,20.0,-2.6,12.1,2.5,15.7,-1.6
COc1ccc(C(=O)NCCS(=O)(=O)NCc2ccccc2)cc1,-0.2,-2.6,4.8,-0.6,-0.4,2.4,.,.,.
O=c1c2c3c(sc2nc2n1N=C(c1cccs1)CS2)CCCC3,0.3,58.5*,3.2,12.4,4.2,20.2,15.7,-27.4,-16.8
Brc1ccccc1C1CC(c2ccccc2)=Nc2ccccc2N1 (stereo not given),0.7,40.7*,1.6,13.4,7.8,2.0,21.5,15.9,15.0
CCN1CCN(CC(=O)Nc2c(OC)cccc2OC)CC1,-2.5,-7.6,2.3,-4.3,-5.1,-5.3,.,.,.
O=C(CCNS(=O)(=O)c1ccc(Br)cc1)NCc1cccs1,0.5,0.7,5.9,-1.3,-1.5,-1.2,.,.,.
CCC(CO)Oc1cc(NC(=O)c2ccc(N)cc2)c2ncn(C(C)C)c2c1 (stereo not given),0.8,43.2*,6.7,2.3,.,22.9,44.4*,13.4,-4.2
Cc1cc2ncn(/N=C/c3ccc([N+](=O)[O-])s3)c2cc1C,4.3,40.7*,9.8,5.6,7.9,6.9,8.8,8.1,-8.4
CCOC(=O)Cn1c(=NC(=O)c2cc(-c3cccs3)nc3ccccc23)sc2cc(S(N)(=O)=O)ccc21,7.6,93.8*,3.4,25.2,18.6,14.1,17.7,-23.5,5.2
COc1cc(Nc2ccn3nc(-c4ccc(F)cc4)cc3n2)cc(OC)c1OC,.,4.3,.,0.4,.,-0.6,.,.,.
SMILES,IDE cell activ,Rpn11 block,IDE cell inh,HNF4A DNA FP,TPT1 inh,CSN inh,Rpn11 confirm,MMP-2 counter,Thrombin FP
O=C(c1ccccc1)n1c2ccccc2c(=O)n1-c1ccccc1CCl,.,-3.7,.,2.3,.,4.9,.,.,.
Cc1cc(NCCCCCCCNc2cc(C)nc3cc([N+](=O)[O-])ccc23)c2ccc([N+](=O)[O-])cc2n1,-8.1,95.2*,.,101.8,.,105.5,85.4*,75.7*,11.1
O=C(NCC(=O)N1CCN(C(=O)c2ccco2)CC1)c1ccc(Br)cc1,1.9,-1.5,2.8,-1.1,0.4,-0.1,.,.,.
COc1ccc(NC(=O)C(CC(=O)O)Cc2ccc(C)cc2)cc1 (stereo not given),-2.0,6.5,-0.4,3.4,-1.6,-10.2,.,.,.
CN(C)C(=O)CCSc1nnc(-c2ccco2)o1,2.1,31.9*,-4.6,-3.6,-0.2,1.4,-3.6,8.9,5.0
CC(=O)n1cc([C@H]2C=C(C(=O)Nc3ccccc3)O[C@@H](OCc3ccc(CO)cc3)C2)c2ccccc21,-3.1,42.1*,-4.3,3.4,-2.1,-0.7,43.6*,-12.8,12.2
COc1ccccc1C(=O)N/C(N)=N/c1nc2ccccc2o1,4.3,59.3*,2.6,17.6,13.7,13.7,51.0*,-37.6,8.3
O=C(CCNS(=O)(=O)c1cccs1)NCc1cccs1,0.8,110.2*,2.2,-1.9,-0.6,-5.7,0.8,-7.7,-4.8
COc1cccc(/C=N/Nc2ccc([N+](=O)[O-])cn2)c1O,6.3,2.5,1.7,3.2,-3.1,-1.7,.,.,.
COc1ccc(CCNC(=O)CC(=O)N/N=C/c2ccc(C(=O)O)cc2)cc1OC,1.0,3.6,2.5,1.0,1.9,-0.1,.,.,.
CC(=O)c1ccccc1NC(=O)Cn1c(=O)cnc2ccccc21,-1.6,41.1*,3.9,9.0,21.4,-1.1,-8.6,2.7,12.2
CCOC(=O)CC(=O)CSc1nc(-c2cccnc2)ccc1C#N,2.5,41.2*,-2.7,1.7,13.6,10.4,-5.0,-26.3,-10.2
COc1ccc(CNC(=O)C[C@H]2C[C@H](C(=O)N3CCCCC3)[C@@]3(CCc4ccccc4)c4[nH]c5cc(-c6ccco6)ccc5c4CCN3C2=O)cc1OC,4.8,56.5*,.,11.4,.,13.9,3.0,-2.0,-5.3
Nc1ncnc(Sc2ccc(Cl)cc2)c1[N+](=O)[O-],1.3,44.4*,4.1,3.8,-0.7,-4.2,0.7,28.4,8.0
